Assay results as given in ChEMBL document CHEMBL1156940, “Modified cap group suberoylanilide hydroxamic acid histone deacetylase inhibitor derivatives reveal improved selective antileukemic activity” (J Med Chem, 2010).
The source made the active and inactive calls. No cut-off for these calls is given here.

Assays:
Mus musculus [1] = test: Toxicity in FVB mouse assessed as effect on mean cell volume of red cells at 50 mg/kg, po administered 5 times per week for 2 weeks (reference value: 43.9 +/- 0.5 microm^3); settings: in vivo, 336 h
SK-BR-3 = test: Antiproliferative activity against human SK-BR-3 cells after 48 hrs by cell titer-glo assay; format: functional, cell-based; settings: SK-BR-3, 48 h
[2] = biological target: Histone deacetylase 1 (Homo sapiens) (UniProt Q13547); test: Inhibition of recombinant FLAG-tagged HDAC1 assessed as [3H]acetic acid release preincubated for 30 mins measured after 2 hrs by scintillation counting
Procedure, shortened: (§1)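 FLAG-tagged HDAC1 or HDAC6 was immunopurified from stably expressing cell lines and washed in HDAC buffer (10 mM Tris-HCl pH 8.0, 10 mM NaCl, 10% glycerol). Enzyme was preincubated with inhibitor (1 µM) for 30 min at 4 °C, then given 20 000 cpm [3H]peracetylated H4 peptide for 2 h at 37 °C. The reaction was stopped with acetic acid/HCl, extracted into ethyl acetate, and released [3H]acetate counted by scintillation.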

Mus musculus [3] = test: Toxicity in FVB mouse assessed as effect on mean platelet volume at 50 mg/kg, po administered 5 times per week for 2 weeks measured during test (reference value: 8.4 +/- 0.5 microm^3); format: organism-based; design: dose 50 mg/kg, route oral; settings: in vivo, 336 h
Procedure, shortened: (§2)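 8-week-old FVB mice were housed specific-pathogen-free and randomly assigned, n = 3 per group. They received 50 mg/kg compound or vehicle alone by oral gavage, five times weekly for 2 weeks. Body weight and survival were monitored. Differential blood counts came from nonlethal retro-orbital bleeds before study (J-5), during study (J5) and at end point (J12). Values are means ± spread for n = 3.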

Jurkat = test: Antiproliferative activity against human Jurkat JA16 cells after 48 hrs by cell titer-glo assay; format: functional, cell-based
Mus musculus [4] = test: Toxicity in FVB mouse assessed as mortality at 50 mg/kg, po administered 5 times per week for 2 weeks measured up to 1 month; format: organism-based; design: dose 50 mg/kg, route oral; settings: in vivo, 336 h
Procedure, shortened: (§3)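 8-week-old Fvb mice, SPF-housed in ventilated cages with acidified water, randomly assigned (n = 3 per group) to compound or solvent-only vehicle. Dosing was by oral gavage five times weekly for 2 weeks. Survival was monitored with body weight and blood counts during dosing, and deaths were also recorded during the month after treatment stopped.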

Mus musculus [5] = test: Toxicity in FVB mouse assessed as effect on body weight at 50 mg/kg, po administered 5 times per week for 2 weeks; format: organism-based; design: dose 50 mg/kg, route oral; settings: in vivo, 336 h
Procedure, shortened: as §2

HT-29 = test: Antiproliferative activity against human HT-29 cells after 48 hrs by cell titer-glo assay; format: functional, cell-based; settings: HT-29, 48 h
[6] = biological target: T1, Protein deacetylase HDAC6 (Homo sapiens) (UniProt Q9UBN7); test: Inhibition of recombinant FLAG-tagged HDAC6 assessed as [3H]acetic acid release preincubated for 30 mins measured after 2 hrs by scintillation counting
T1 sequence (whole entry): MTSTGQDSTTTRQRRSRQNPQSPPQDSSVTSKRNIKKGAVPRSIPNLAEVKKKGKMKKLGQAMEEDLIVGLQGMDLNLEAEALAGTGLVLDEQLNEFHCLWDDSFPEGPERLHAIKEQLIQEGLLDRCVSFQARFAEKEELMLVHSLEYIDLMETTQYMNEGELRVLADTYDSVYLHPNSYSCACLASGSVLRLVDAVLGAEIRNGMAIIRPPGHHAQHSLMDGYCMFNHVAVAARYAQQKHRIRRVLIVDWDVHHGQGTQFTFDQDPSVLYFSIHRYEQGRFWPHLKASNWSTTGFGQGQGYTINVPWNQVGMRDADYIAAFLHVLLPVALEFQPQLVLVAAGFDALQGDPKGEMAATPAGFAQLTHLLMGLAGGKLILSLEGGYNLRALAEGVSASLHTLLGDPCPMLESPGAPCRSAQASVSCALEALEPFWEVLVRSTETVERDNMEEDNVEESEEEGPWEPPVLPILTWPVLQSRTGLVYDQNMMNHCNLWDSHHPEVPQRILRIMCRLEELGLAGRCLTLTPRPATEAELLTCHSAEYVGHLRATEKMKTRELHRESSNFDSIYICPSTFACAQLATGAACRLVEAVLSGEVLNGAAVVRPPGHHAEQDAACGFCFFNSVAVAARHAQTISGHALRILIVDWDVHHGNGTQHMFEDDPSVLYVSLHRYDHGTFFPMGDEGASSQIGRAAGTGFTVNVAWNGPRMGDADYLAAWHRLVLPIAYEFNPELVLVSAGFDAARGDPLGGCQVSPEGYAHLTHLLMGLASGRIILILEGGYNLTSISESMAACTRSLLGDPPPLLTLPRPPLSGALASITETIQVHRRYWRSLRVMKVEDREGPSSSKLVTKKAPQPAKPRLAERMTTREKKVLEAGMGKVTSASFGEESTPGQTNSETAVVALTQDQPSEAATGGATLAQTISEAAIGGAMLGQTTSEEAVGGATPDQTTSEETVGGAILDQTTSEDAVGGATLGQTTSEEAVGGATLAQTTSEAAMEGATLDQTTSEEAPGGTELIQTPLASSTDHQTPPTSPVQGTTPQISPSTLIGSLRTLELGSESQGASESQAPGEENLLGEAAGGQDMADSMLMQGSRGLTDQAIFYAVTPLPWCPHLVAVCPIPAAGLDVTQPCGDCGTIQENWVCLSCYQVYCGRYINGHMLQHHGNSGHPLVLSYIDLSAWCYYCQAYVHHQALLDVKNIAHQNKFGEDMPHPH
Procedure, shortened: as §1

Mus musculus [7] = test: Toxicity in FVB mouse assessed as effect on number of RBC at 50 mg/kg, po administered 5 times per week for 2 weeks measured during test (reference value: 8.1 +/- 0.2 10^6/mm^3); format: organism-based; design: dose 50 mg/kg, route oral; settings: in vivo, 336 h
Procedure, shortened: as §2

HL-60 = test: Antiproliferative activity against human HL60 cells after 48 hrs by cell titer-glo assay; format: functional, cell-based; settings: HL-60, 48 h
Mus musculus [8] = test: Toxicity in FVB mouse assessed as effect on hematocrit at 50 mg/kg, po administered 5 times per week for 2 weeks; format: organism-based; design: dose 50 mg/kg, route oral; settings: in vivo, 336 h
Procedure, shortened: as §2

Mus musculus [9] = test: Toxicity in FVB mouse assessed as effect on mean cell volume of red cells at 50 mg/kg, po administered 5 times per week for 2 weeks measured during test (reference value: 43.7 +/- 0.4 microm^3); format: organism-based; design: dose 50 mg/kg, route oral; settings: in vivo, 336 h
Procedure, shortened: as §2

Mus musculus [10] = test: Toxicity in FVB mouse assessed as effect on number of platelets at 50 mg/kg, po administered 5 times per week for 2 weeks measured during test (reference value: 454 +/- 93 10^3/mm^3); format: organism-based; design: dose 50 mg/kg, route oral; settings: in vivo, 336 h
Procedure, shortened: as §2

Mus musculus [11] = test: Toxicity in FVB mouse assessed as mortality at 50 mg/kg, po administered 5 times per week for 2 weeks; format: organism-based; design: dose 50 mg/kg, route oral; settings: in vivo, 336 h
Procedure, shortened: as §3

Mus musculus [12] = test: Toxicity in FVB mouse assessed as effect on number of WBC at 50 mg/kg, po administered 5 times per week for 2 weeks measured during test (reference value: 9.1 +/- 0.2 10^3/mm^3); format: organism-based; design: dose 50 mg/kg, route oral; settings: in vivo, 336 h
Procedure, shortened: as §2

U-937 = test: Antiproliferative activity against human U937 cells after 48 hrs by cell titer-glo assay; format: functional, cell-based; settings: U-937, 48 h
Procedure, shortened: (§4)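 Cells kept in RPMI-1640 with 10% FBS at 37 °C, 5% CO2. 10^4 suspension cells were plated immediately before dosing. Compounds were added at 0.1–100 µM, final 1% DMSO, with DMSO vehicle control, and incubated 48 h. CellTiter-Glo luminescence was read. EC50 is the dose reducing luminescence to 50% of untreated cultures.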

Mus musculus [13] = test: Toxicity in FVB mouse assessed as effect on hematocrit at 50 mg/kg, po administered 5 times per week for 2 weeks measured during test; format: organism-based; design: dose 50 mg/kg, route oral; settings: in vivo, 336 h
Procedure, shortened: as §2

Mus musculus [14] = test: Toxicity in FVB mouse assessed as effect on number of platelets at 50 mg/kg, po administered 5 times per week for 2 weeks (reference value: 514 +/- 42.8 10^3/mm^3); format: organism-based; design: dose 50 mg/kg, route oral; settings: in vivo, 336 h
Procedure, shortened: as §2

Mus musculus [15] = test: Toxicity in FVB mouse assessed as effect on number of WBC at 50 mg/kg, po administered 5 times per week for 2 weeks (reference value: 9.1 +/- 0.2 10^3/mm^3); format: organism-based; design: dose 50 mg/kg, route oral; settings: in vivo, 336 h
Procedure, shortened: as §2

[16] = Therapeutic ratio, EC50 for human PBMC to EC50 for human 937 cells; settings: human PBMC versus human 937 cells
K562 = test: Antiproliferative activity against human K562 cells after 48 hrs by cell titer-glo assay; format: functional, cell-based; settings: K562, 48 h
Procedure, shortened: as §4

Mus musculus [17] = test: Toxicity in FVB mouse assessed as effect on mean platelet volume at 50 mg/kg, po administered 5 times per week for 2 weeks (reference value: 8.8 +/- 0.1 microm^3); format: organism-based; design: dose 50 mg/kg, route oral; settings: in vivo, 336 h
Procedure, shortened: as §2

Mus musculus [18] = test: Toxicity in FVB mouse assessed as effect on body weight at 50 mg/kg, po administered 5 times per week for 2 weeks measured during test; format: organism-based; design: dose 50 mg/kg, route oral; settings: in vivo, 336 h
Procedure, shortened: as §2

Mus musculus [19] = test: Toxicity in FVB mouse assessed as effect on number of RBC at 50 mg/kg, po administered 5 times per week for 2 weeks (reference value: 7.7 +/- 0.1 10^6/mm^3); format: organism-based; design: dose 50 mg/kg, route oral; settings: in vivo, 336 h
Procedure, shortened: as §2

Histone deacetylase 1 (Homo sapiens), sequence (Q13547 whole entry): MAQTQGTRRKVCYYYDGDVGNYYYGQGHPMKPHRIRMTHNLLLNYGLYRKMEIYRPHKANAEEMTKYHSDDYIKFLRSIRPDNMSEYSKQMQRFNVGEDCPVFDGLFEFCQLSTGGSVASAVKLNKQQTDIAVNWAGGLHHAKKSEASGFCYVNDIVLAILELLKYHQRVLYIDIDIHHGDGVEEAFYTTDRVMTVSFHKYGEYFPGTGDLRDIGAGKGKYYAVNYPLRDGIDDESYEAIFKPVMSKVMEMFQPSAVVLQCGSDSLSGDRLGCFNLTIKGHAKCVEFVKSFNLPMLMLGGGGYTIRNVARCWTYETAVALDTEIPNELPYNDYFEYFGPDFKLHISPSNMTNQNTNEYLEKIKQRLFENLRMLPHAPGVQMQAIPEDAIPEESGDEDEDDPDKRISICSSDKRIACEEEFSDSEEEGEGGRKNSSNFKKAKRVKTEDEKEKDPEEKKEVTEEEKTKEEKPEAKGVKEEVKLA

With O=C(CCCCCCC(=O)Nc1ccc(I)cc1)NO as the compound, how does the Activity (Mus musculus [1]) read?
Its Activity is 43.7 um3.

What about the EC50 (SK-BR-3) of the same compound?
The EC50 was 1100 nM.

And the Activity [2]?
The Activity was “Active”.

What about the Activity (Mus musculus [3]) of the same compound?
Its Activity is 8.6 um3.

What about the EC50 (Jurkat) of the same compound?
The EC50 was 240 nM.

And the Activity (Mus musculus [4])?
Its Activity is “Non-toxic”.

And the Activity (Mus musculus [5])?
The Activity was 97.8%.

And the EC50 (HT-29)?
Its EC50 is 950 nM.

What about the Activity [6] of the same compound?
The Activity was “Active”.

And the Activity (Mus musculus [7])?
Its Activity is 8.02 10^6/mm3.

And the EC50 (HL-60)?
Its EC50 is 850 nM.

What about the Activity (Mus musculus [8]) of the same compound?
The Activity was 30.2%.

What about the Activity (Mus musculus [9]) of the same compound?
The Activity was 43.9 um3.

And the Activity (Mus musculus [10])?
The Activity was 478.3 10^3/mm3.

And the Activity (Mus musculus [11])?
The Activity was “Non-toxic”.

What about the Activity (Mus musculus [12]) of the same compound?
The Activity was 7.5 10^3/mm3.

What about the EC50 (U-937) of the same compound?
The EC50 was 120 nM.

What about the Activity (Mus musculus [13]) of the same compound?
Its Activity is 35.2%.

What about the Activity (Mus musculus [14]) of the same compound?
Its Activity is 537 10^3/mm3.

And the Activity (Mus musculus [15])?
The Activity was 7.5 10^3/mm3.

What about the selectivity ratio [16] of the same compound?
The selectivity ratio was 30.

And the EC50 (K562)?
Its EC50 is 1300 nM.

What about the Activity (Mus musculus [17]) of the same compound?
Its Activity is 8.7 um3.

What about the Activity (Mus musculus [18]) of the same compound?
Its Activity is 99.7%.

What about the Activity (Mus musculus [19]) of the same compound?
Its Activity is 6.9 10^6/mm3.
